Experimental data from different studies.
Target: Serine/threonine-protein kinase Nek1 (NEK1, Homo sapiens, UniProt Q96PY6)
Sequence (Q96PY6 1-1258, as in one of the studies): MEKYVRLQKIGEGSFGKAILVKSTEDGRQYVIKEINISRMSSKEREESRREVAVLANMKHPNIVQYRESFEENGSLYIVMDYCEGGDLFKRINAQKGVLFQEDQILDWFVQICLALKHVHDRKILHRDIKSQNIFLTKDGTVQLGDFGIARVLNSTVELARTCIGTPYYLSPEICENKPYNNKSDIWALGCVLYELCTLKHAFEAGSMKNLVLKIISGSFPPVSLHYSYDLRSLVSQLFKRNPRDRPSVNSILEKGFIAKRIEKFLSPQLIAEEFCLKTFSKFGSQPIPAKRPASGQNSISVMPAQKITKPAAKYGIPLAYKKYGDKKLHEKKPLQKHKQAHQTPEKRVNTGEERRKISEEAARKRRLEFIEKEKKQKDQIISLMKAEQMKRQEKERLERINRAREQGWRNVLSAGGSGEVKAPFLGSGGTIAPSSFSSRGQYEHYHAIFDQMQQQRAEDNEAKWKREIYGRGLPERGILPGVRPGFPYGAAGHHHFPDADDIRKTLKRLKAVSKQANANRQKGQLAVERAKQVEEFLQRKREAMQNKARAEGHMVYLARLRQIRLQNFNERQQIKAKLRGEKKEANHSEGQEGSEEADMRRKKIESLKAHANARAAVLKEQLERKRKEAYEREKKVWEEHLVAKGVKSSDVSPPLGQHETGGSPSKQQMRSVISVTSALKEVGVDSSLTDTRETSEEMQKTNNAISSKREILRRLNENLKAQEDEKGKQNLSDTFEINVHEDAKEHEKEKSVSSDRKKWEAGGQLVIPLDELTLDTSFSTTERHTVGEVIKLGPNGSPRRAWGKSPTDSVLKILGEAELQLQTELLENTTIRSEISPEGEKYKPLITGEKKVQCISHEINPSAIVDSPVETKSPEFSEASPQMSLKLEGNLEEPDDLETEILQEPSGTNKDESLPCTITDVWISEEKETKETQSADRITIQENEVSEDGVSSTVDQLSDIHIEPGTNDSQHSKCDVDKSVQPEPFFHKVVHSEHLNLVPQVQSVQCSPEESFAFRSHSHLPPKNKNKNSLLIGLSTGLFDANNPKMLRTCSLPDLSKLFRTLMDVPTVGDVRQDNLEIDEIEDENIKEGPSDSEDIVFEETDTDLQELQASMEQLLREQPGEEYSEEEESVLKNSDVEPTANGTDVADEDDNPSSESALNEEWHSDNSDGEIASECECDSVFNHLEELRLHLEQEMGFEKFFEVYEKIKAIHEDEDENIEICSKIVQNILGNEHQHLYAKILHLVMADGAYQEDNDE

| SMILES | read-out | action | technique | cells | tested at | endpoint | value |
| --- | --- | --- | --- | --- | --- | --- | --- |
| CCOCCn1cc(C(=O)Nc2ccc(-n3nc(-c4cccnc4)cc3C(F)(F)F)cn2)ccc1=O | cell-free assay | – | competition with immobilised ligand | – | 1 µM | remaining binding | 100% |
| CCCS(=O)(=O)Nc1ccc(F)c(C(=O)c2c[nH]c3ncc(-c4ccc(Cl)cc4)cc23)c1F | enzyme activity | inhibitor | – | – | 1 µM | inhibition | < 20% |
| C[C@H](c1ccnc(Nc2nc3ccc(-c4cc(N(C)C)ncn4)cc3[nH]2)c1)N1CCN(C(=O)CC(F)(F)F)CC1 | cell-free assay | – | competition with immobilised ligand | – | 0.1 µM | remaining binding | 93% |
| COc1cc2ncnc(Nc3ccc(Oc4ccccc4)cc3C)c2cc1OC | enzyme activity | inhibitor | – | – | 1 µM | inhibition | -2% |
| CCN1CCN(Cc2ccc(NC(=O)c3ccc(C)c(/C=C/c4cnc5[nH]ccc5c4OC)c3)cc2C(F)(F)F)CC1 | target engagement in cells | inhibitor | chemoproteomics | A-375 | 5 µM | inhibition | -11.6% |
| CC(C)(O)[C@H]1CC[C@H](Nc2ccc3ncc(-c4cccc(C(F)(F)F)c4)n3n2)CC1 | enzyme activity | inhibitor | – | – | 1 µM | remaining activity | 48.3% |
| CC(=O)N1CCC(c2ccc(C(=O)NC3=NCCN3)cc2C(F)(F)F)CC1 | cell-free assay | – | competition with immobilised ligand | – | 1 µM | remaining binding | 100% |
| CNc1cc(Oc2cc(C(=O)Nc3cc(N4CCN(C)CC4)cc(C(F)(F)F)c3)ccc2C)ncn1 | target engagement in cells | inhibitor | chemoproteomics | Huh-7 | 1 µM | inhibition | -12.5% |
| C[S+]([O-])c1ccc(-c2nc(-c3ccncc3)c(-c3ccc(F)cc3)[nH]2)cc1 (stereo not shown) | cell-free assay | – | – | – | 0.5 µM | remaining signal | 94.7% |
| COc1cccc2c(NCc3ccccc3)nc(-n3c(N)nc4ccccc43)nc12 | target engagement in cells | inhibitor | chemoproteomics | – | 20 mM | inhibition | -13% |
| C[C@@H]1CN(c2cc(-c3n[nH]c4ccc(OC5(C)CC5)cc34)ncn2)C[C@H](C)O1 | cell-free assay | – | competition with immobilised ligand | – | 0.1 µM | remaining binding | 100% |
| O=C(Nc1cnn(-c2csc(C(=O)NC3COC3)c2)c1)Nc1c(F)cccc1Cl | enzyme activity | inhibitor | – | – | 5 µM | remaining activity | 77.2% |
| Cn1cnc(Br)c1C1=CN(c2ncnc3[nH]cnc23)CCS1 | enzyme activity | inhibitor | radiometric | – | 2 µM | inhibition | 96.5% |
| CNC(=O)c1ccc(Nc2ncc(C(F)(F)F)c(NCc3nccnc3N(C)S(C)(=O)=O)n2)cc1 | cell-free assay | – | competition with immobilised ligand | – | 0.1 µM | remaining binding | 75% |
| Cc1ccc(Nc2nccc(N(C)c3ccc4c(C)n(C)nc4c3)n2)cc1S(N)(=O)=O | enzyme activity | inhibitor | – | – | 0.5 µM | remaining activity | 105% |
| O=C(Nc1cnc(Oc2ccc(F)cc2)nc1)N1CCc2ncccc2[C@@H]1c1ccc(F)cc1 | cell-free assay | – | competition with immobilised ligand | – | 1 µM | remaining binding | 84% |
| Nc1ncnc2occ(-c3ccc(NC(=O)Nc4cc(C(F)(F)F)ccc4F)cc3)c12 | cell-free assay | inhibitor | – | – | 20 µM | remaining signal | 22% |
| CS(=O)(=O)CCNCc1ccc(-c2ccc3ncnc(Nc4ccc(OCc5cccc(F)c5)c(Cl)c4)c3c2)o1 | cell-free assay | – | – | – | 0.5 µM | remaining signal | 71.8% |
| c1ccc(CNc2nc(N3CCOc4ccccc43)nc3c2CCCC3)cc1 | target engagement in cells | inhibitor | chemoproteomics | – | 20 mM | inhibition | -7.6% |
| O=C1NC(=O)c2cc(Nc3ccc(F)cc3)c(Nc3ccc(F)cc3)cc21 | cell-free assay | – | – | – | 0.5 µM | remaining signal | 88% |
| C[C@@H]1CN(c2cc(-c3nn(C)c4ccc(OC5(C)CC5)cc34)ncn2)C[C@H](C)O1 | cell-free assay | – | competition with immobilised ligand | – | 1 µM | remaining binding | 83% |
| CC(C)(C)c1nc2c(s1)c1nc(N)ncc1c1ccc(NS(=O)(=O)c3c(F)cccc3F)c(F)c12 | enzyme activity | inhibitor | radiometric | – | 1 µM | remaining activity | 92% |
